Consider 4 compounds from PMC3555362 (Angewandte Chemie (International Ed. in English), 2011).

Square brackets hold non-standard residues; d marks the D form. Peptide text beside a SMILES is read from it. pT = C[C@@H](OP(=O)(O)O)[C@H](N)C(=O)O; pS = N[C@@H](COP(=O)(O)O)C(=O)O

The target of test [1] is polo-box domain (PBD) of Plk1, His6-PBD345-603 (Homo sapiens, UniProt P53350). Kind of test: isothermal titration calorimetry. The test is classed as binding. In general terms: In ITC the heat of successive injections is recorded.
Test [2] deals with polo-box domain (PBD) of polo-like kinase 1 (Plk1), wild-type (His6-PBD345-603 WT). Put plainly: fluorescence-based thermal stability. The test is classed as binding, human. To be noted: for Thermal shift, Δ: difference between wild-type and Y417A/Y421A thermal shifts. The method in brief: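 Fluorescence-based thermal stability screen of phosphorylated test peptides derived from PBIP1 and TCERG1, run in parallel on wild-type Plk1 polo-box domain and on the Y417A/Y421A double mutant. The mutant was designed to weaken binding at the hydrophobic pocket, so the wild-type-minus-mutant shift reports pocket involvement.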

Test [3] has as its system PBD of human Plk1 (GPLGSPEF-PBD371-594). Kind of test: X-ray crystal structure of peptide in complex with PBD. The test is classed as binding. To be noted: crystal structures 3P36 (DPPLHSpTA), 3P37 (FDPPLHSpTA), 3Q1I (FMPPPMSpSM).

Chain of polo-box domain (PBD) of Plk1, His6-PBD345-603 (P53350 345-603): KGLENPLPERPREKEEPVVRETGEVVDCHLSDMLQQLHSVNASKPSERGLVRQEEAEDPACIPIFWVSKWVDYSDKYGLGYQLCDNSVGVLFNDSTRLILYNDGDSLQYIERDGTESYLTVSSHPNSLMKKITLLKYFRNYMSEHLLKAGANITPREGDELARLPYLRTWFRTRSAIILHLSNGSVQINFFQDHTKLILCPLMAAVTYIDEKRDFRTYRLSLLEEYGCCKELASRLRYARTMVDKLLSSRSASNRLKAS

`CC(=O)N[C@@H](C)C(=O)N[C@@H](CC(=O)O)C(=O)N1CCC[C@H]1C(=O)N1CCC[C@H]1C(=O)N[C@@H](CC(C)C)C(=O)N[C@@H](Cc1c[nH]cn1)C(=O)N[C@@H](CO)C(=O)N[C@H](C(=O)N[C@@H](C)C(N)=O)[C@@H](C)OP(=O)(O)O` [ADPPLHSpTA] (Ac-ADPPLHS[pT]A-NH2): the Kd in test [1] amounted to 1320 nM. Also, in test [2], the “Thermal shift, Δ” value is −0.2 °C.

In the case of `CC(=O)N[C@@H](CC(=O)O)C(=O)N1CCC[C@H]1C(=O)N1CCC[C@H]1C(=O)N[C@@H](CC(C)C)C(=O)N[C@@H](Cc1c[nH]cn1)C(=O)N[C@@H](CO)C(=O)N[C@H](C(=O)N[C@@H](C)C(N)=O)[C@@H](C)OP(=O)(O)O` [DPPLHSpTA] (Ac-DPPLHS[pT]A-NH2), the Kd in test [1] was determined as 2140 nM. Besides, the “Thermal shift, Δ” value in test [2] was −0.4 °C.

`CC(=O)N[C@@H](Cc1ccccc1)C(=O)N[C@@H](CC(=O)O)C(=O)N1CCC[C@H]1C(=O)N1CCC[C@H]1C(=O)N[C@@H](CC(C)C)C(=O)N[C@@H](Cc1c[nH]cn1)C(=O)N[C@@H](CO)C(=O)N[C@H](C(=O)N[C@@H](C)C(N)=O)[C@@H](C)OP(=O)(O)O` [FDPPLHSpTA] (Ac-FDPPLHS[pT]A-NH2) registered a Kd in test [1] of 250 nM. In addition, the “affinity by ITC (in words)” value in test [1] (ITC, 25 °C, compared with peptides without Phe71) is recorded as “increased affinity”. In addition, in test [2], the “Thermal shift, Δ” value was determined as 4.3 °C. Moreover, in test [2] (wild-type PBD versus Y417A/Y421A mutant), the “difference in thermal shifts between wild-type and mutant protein (in words)” value is “significant difference in thermal shifts”.

For the compound `CSCC[C@H](NC(=O)[C@H](COP(=O)(O)O)NC(=O)[C@H](CO)NC(=O)[C@H](CCSC)NC(=O)[C@@H]1CCCN1C(=O)[C@@H]1CCCN1C(=O)[C@@H]1CCCN1C(=O)[C@H](CCSC)NC(=O)[C@H](Cc1ccccc1)NC(C)=O)C(N)=O` [FMPPPMSpSM] (Ac-FMPPPMS[pS]M-NH2), in test [1], binding was put at a Kd of 515000 nM. The “hydrophobic pocket binding in crystal structure (in words)” value in test [3] is reported as “lack of hydrophobic pocket binding”. Also, the “Thermal shift, Δ” value in test [2] worked out at 0.0 °C.

As usually defined, the Kd is the constant that tells how readily two partners part at equilibrium. Low readings indicate a tighter complex, high ones a looser complex.
